Reference: ChEMBL document CHEMBL1135657, “Novel dual inhibitors of AChE and MAO derived from hydroxy aminoindan and phenethylamine as potential treatment for Alzheimer's disease” (J Med Chem, 2002)

Experiments:
[1] = target: T1, Amine oxidase [flavin-containing] A (Rattus norvegicus, UniProt P21396); assay: In vitro inhibitory concentration against Monoamine oxidase A of rat brain homogenates; value ranges from 29-44; type: tissue-based
T1 sequence (P21396 whole entry): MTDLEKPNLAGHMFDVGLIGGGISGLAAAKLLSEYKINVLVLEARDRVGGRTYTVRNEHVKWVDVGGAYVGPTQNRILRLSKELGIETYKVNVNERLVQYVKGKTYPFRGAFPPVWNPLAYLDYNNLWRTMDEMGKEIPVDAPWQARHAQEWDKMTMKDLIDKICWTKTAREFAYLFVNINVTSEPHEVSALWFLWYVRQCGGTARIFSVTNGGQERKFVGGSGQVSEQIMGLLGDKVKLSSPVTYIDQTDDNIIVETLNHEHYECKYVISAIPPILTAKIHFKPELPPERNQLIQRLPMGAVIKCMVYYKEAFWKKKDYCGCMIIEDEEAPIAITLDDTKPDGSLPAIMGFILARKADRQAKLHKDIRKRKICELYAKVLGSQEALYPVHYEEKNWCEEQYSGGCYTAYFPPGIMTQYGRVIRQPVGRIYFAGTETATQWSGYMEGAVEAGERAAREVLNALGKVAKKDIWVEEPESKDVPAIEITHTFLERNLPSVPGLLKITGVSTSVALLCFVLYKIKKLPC

Acetylcholinesterase [2] = target: T2, Acetylcholinesterase (Homo sapiens, UniProt P22303); assay: In vitro inhibitory concentration against purified Acetylcholinesterase of human erythrocytes; value ranges from 5.5-45.9
T2 sequence (P22303 whole entry): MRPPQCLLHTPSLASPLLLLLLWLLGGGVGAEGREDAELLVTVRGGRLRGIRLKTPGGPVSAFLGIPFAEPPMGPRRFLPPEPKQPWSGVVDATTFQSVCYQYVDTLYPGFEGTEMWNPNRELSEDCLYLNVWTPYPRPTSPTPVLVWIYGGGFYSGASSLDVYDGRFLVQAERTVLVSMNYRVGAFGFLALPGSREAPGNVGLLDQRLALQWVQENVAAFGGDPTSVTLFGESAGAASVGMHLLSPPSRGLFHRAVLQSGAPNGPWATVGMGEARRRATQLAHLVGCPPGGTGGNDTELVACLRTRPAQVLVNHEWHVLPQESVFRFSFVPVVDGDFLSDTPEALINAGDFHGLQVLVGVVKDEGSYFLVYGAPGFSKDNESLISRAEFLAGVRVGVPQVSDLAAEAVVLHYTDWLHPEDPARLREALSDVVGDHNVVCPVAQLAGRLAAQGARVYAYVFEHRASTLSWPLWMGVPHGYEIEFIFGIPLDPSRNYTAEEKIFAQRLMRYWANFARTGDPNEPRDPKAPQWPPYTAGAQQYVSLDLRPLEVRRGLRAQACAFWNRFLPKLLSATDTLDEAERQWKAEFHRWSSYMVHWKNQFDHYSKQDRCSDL

[3] = target: T3, Amine oxidase [flavin-containing] B (Rattus norvegicus, UniProt P19643); assay: In vitro inhibitory concentration against Monoamine oxidase B of rat brain homogenates; value ranges from 6-350
T3 sequence (P19643 whole entry): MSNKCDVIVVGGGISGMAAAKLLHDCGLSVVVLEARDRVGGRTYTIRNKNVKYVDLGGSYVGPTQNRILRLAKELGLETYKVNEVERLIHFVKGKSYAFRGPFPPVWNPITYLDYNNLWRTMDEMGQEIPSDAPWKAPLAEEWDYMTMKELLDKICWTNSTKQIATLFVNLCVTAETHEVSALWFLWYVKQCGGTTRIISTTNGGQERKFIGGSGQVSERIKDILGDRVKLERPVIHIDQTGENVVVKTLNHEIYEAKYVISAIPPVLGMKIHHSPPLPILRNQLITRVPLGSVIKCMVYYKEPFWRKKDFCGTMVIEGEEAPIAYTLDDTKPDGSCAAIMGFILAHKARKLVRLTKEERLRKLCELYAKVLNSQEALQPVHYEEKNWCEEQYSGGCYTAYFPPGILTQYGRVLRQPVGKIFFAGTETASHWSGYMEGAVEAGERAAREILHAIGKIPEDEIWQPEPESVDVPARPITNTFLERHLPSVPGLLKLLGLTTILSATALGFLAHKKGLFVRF

Acetylcholinesterase [4] = target: T2, Acetylcholinesterase; assay: In vitro inhibitory concentration against purified Acetylcholinesterase of human erythrocytes; value ranges from 22.2-56.8
[5] = target: T3, Amine oxidase [flavin-containing] B; assay: In vitro inhibitory concentration against Monoamine oxidase B of rat brain homogenates; type: tissue-based
[6] = target: T1, Amine oxidase [flavin-containing] A; assay: In vitro inhibitory concentration against Monoamine oxidase A of rat brain homogenates; value ranges from 100-310; type: tissue-based
Acetylcholinesterase [7] = target: T2, Acetylcholinesterase; assay: In vitro inhibitory concentration against purified Acetylcholinesterase of human erythrocytes; value ranges from 1.7-2.5
[8] = target: T1, Amine oxidase [flavin-containing] A; assay: In vitro inhibitory concentration against Monoamine oxidase A of rat brain homogenates; type: tissue-based
Acetylcholinesterase [9] = target: T2, Acetylcholinesterase
Acetylcholinesterase [10] = target: T2, Acetylcholinesterase; assay: In vitro inhibitory concentration against purified Acetylcholinesterase of human erythrocytes
Acetylcholinesterase [11] = target: T2, Acetylcholinesterase; assay: In vitro inhibitory concentration against purified Acetylcholinesterase of human erythrocytes; value ranges from 224-1012
Butyrylcholinesterase [12] = target: T4, Butyrylcholinesterase (Equus caballus, UniProt Q9N1N9); assay: In vitro inhibitory concentration against Butyrylcholinesterase of horse serum; value ranges from 0.25-0.40
T4 sequence (Q9N1N9 whole entry): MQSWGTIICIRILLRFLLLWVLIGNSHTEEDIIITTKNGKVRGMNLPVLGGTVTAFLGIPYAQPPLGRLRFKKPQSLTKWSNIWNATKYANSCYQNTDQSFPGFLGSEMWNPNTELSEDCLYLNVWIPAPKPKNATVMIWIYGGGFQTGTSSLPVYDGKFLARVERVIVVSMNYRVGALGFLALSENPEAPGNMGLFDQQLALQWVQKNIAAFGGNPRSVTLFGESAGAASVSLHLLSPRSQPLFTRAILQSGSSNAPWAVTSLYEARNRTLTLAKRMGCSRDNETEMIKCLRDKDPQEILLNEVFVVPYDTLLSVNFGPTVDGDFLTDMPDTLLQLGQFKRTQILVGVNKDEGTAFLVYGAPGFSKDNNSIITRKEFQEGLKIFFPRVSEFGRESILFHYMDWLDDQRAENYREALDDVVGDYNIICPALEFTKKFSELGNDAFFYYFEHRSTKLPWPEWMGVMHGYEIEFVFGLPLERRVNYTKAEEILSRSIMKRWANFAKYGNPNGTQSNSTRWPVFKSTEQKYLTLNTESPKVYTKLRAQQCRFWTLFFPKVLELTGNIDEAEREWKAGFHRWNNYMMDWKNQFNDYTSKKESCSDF
Method in brief: (§1)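 Ellman assay followed, with 200 µM butyrylthiocholine as substrate. Runs were in triplicate with four-point dose-response curves. IC50 and fiducial limits came from log concentration versus % inhibition.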

Acetylcholinesterase [13] = target: T2, Acetylcholinesterase; assay: In vitro inhibitory concentration against purified Acetylcholinesterase of human erythrocytes; value ranges from […]-[…]
[14] = target: T1, Amine oxidase [flavin-containing] A; assay: In vitro inhibitory concentration against Monoamine oxidase A of rat brain homogenates; value ranges from 1.0-1.8; type: tissue-based
[15] = target: T3, Amine oxidase [flavin-containing] B; assay: In vitro inhibitory concentration against Monoamine oxidase B of rat brain homogenates; value ranges from 1.6-2.9; type: tissue-based
[16] = target: T1, Amine oxidase [flavin-containing] A; assay: In vitro inhibitory concentration against Monoamine oxidase A of rat brain homogenates; value ranges from 290-920; type: tissue-based
Butyrylcholinesterase [17] = target: T4, Butyrylcholinesterase; assay: In vitro inhibitory concentration against Butyrylcholinesterase of horse serum; value ranges from 0.016-0.021; method in brief: as §1
Acetylcholinesterase [18] = target: T2, Acetylcholinesterase; remark: listed apart in the source
[19] = target: T1, Amine oxidase [flavin-containing] A; assay: In vitro inhibitory concentration against Monoamine oxidase A of rat brain homogenates; value ranges from 0.72-0.97; type: tissue-based
[20] = target: T3, Amine oxidase [flavin-containing] B; assay: In vitro inhibitory concentration against Monoamine oxidase B of rat brain homogenates; value ranges from 90-260
[21] = target: T1, Amine oxidase [flavin-containing] A; assay: In vitro inhibitory concentration against Monoamine oxidase A of rat brain homogenates; value ranges from 11-38; type: tissue-based
Acetylcholinesterase [22] = target: T2, Acetylcholinesterase; assay: In vitro inhibitory concentration against purified Acetylcholinesterase of human erythrocytes; value ranges from 28.1-58.3
[23] = target: T1, Amine oxidase [flavin-containing] A; assay: In vitro inhibitory concentration against Monoamine oxidase A of rat brain homogenates; value ranges from 100-340; type: tissue-based
Butyrylcholinesterase [24] = target: T4, Butyrylcholinesterase; assay: In vitro inhibitory concentration against Butyrylcholinesterase of horse serum; value ranges from 0.8-3.2
Acetylcholinesterase [25] = target: T2, Acetylcholinesterase; assay: In vitro inhibitory concentration against purified Acetylcholinesterase of human erythrocytes; value ranges from 11.9-128
[26] = target: T1, Amine oxidase [flavin-containing] A; assay: In vitro inhibitory concentration against Monoamine oxidase A of rat brain homogenates; value ranges from 190-310; type: tissue-based
[27] = target: T3, Amine oxidase [flavin-containing] B; assay: In vitro inhibitory concentration against Monoamine oxidase B of rat brain homogenates; value ranges from 150-360; type: tissue-based
[28] = target: T1, Amine oxidase [flavin-containing] A; assay: In vitro inhibitory concentration against Monoamine oxidase A of rat brain homogenates; value ranges from 600-1100; type: tissue-based
Acetylcholinesterase [29] = target: T2, Acetylcholinesterase; assay: In vitro inhibitory concentration against purified Acetylcholinesterase of human erythrocytes; value ranges from 7.33-61.5
[30] = target: T1, Amine oxidase [flavin-containing] A; assay: In vitro inhibitory concentration against Monoamine oxidase A of rat brain homogenates; value ranges from 0.8-1.0; type: tissue-based
Acetylcholinesterase [31] = target: T2, Acetylcholinesterase; assay: In vitro inhibitory concentration against purified Acetylcholinesterase of human erythrocytes; value ranges from 5.6-11.9
[32] = target: T3, Amine oxidase [flavin-containing] B; assay: In vitro inhibitory concentration against Monoamine oxidase B of rat brain homogenates; value ranges from 0.19-0.26; type: tissue-based
Method in brief: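 Rat brain homogenate (in 0.3 M sucrose) as enzyme source; compounds diluted 10⁻²M to 10⁻⁹M in 0.05 M phosphate buffer with 0.15 μM clorgyline; preincubated 60 min at 37 °C, then 10 μM ¹⁴C-phenylethylamine added for 20 min more; stopped with citric acid; metabolites extracted into toluene/ethyl acetate, scintillation counted; activity as % of control, tranylcypromine blank.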

## C#CCN(C)C1CCc2ccc(OC(=O)N(C)C)cc21 (stereo not drawn)
[1]
  IC50: 36 µM
Acetylcholinesterase [2]
  IC50: 12.9 µM
[3]
  IC50: 47 µM

## CCN(C)C(=O)Oc1cccc(CCN)c1
Acetylcholinesterase [4]
  IC50: 35.5 µM
[5]
  IC50: > 1000 µM
[6]
  IC50: 180 µM

## C#CCN(C)[C@H](C)Cc1cccc(OC(=O)N(C)CCCCCC)c1
Acetylcholinesterase [7]
  IC50: 2 µM

## CCCN(C)C(=O)Oc1cccc2c1C(N)CC2 (stereo not drawn)
[5]
  IC50: > 1000 µM
[8]
  IC50: 1000 µM

## CN(C)C(=O)Oc1ccc2c(c1)CC(N)CC2 (stereo not drawn)
Acetylcholinesterase [9]
  IC50: 3.24 µM

## C#CCN(C)C1CCc2ccc(OC(=O)N(C)CCC)cc21 (stereo not drawn)
Acetylcholinesterase [10]
  IC50: > 1000 µM

## C#CCNC1CCc2cccc(OC(=O)N(C)CC)c21 (stereo not drawn)
Acetylcholinesterase [11]
  IC50: 525 µM
Butyrylcholinesterase [12]
  IC50: 0.31 µM

## CNC1CCc2cccc(OC(=O)N(C)C)c21 (stereo not drawn)
Acetylcholinesterase [13]
  IC50: 0.51 µM

## C#CCNC1CCc2cccc(O)c21 (stereo not drawn)
[14]
  IC50: 1.3 µM
[15]
  IC50: 2.1 µM

## CCNC1CCc2ccc(OC(=O)N(C)C)cc21 (stereo not drawn)
Acetylcholinesterase [13]
  IC50: 24.5 µM
[16]
  IC50: 500 µM

## C#CCNC1CCc2c(OC(=O)N(C)CC)cccc21 (stereo not drawn)
Butyrylcholinesterase [17]
  IC50: 0.019 µM
Acetylcholinesterase [18]
  IC50: 2.15 µM
[19]
  IC50: 0.83 µM
[20]
  IC50: 150 µM

## CCN(C)C(=O)Oc1cccc(CCNC)c1
[5]
  IC50: > 1000 µM
[21]
  IC50: 20 µM

## CCN(C)C(=O)Oc1ccc2c(c1)C(NC)CC2 (stereo not drawn)
Acetylcholinesterase [22]
  IC50: 38.6 µM

## C#CCNC(C)Cc1ccccc1 (stereo not drawn)
[23]
  IC50: 195 µM

## C#CCNC1CCc2ccc(OC(=O)N(C)CC)cc21 (stereo not drawn)
Butyrylcholinesterase [24]
  IC50: 1.5 µM
[5]
  IC50: > 1000 µM
Acetylcholinesterase [25]
  IC50: 47 µM
[26]
  IC50: 250 µM

## C#CCNC1CCc2ccc(OC(=O)N(CC)C3CCCCC3)cc21 (stereo not drawn)
Acetylcholinesterase [13]
  IC50: 17.9 µM

## C#CCNC(C)Cc1cccc(O)c1 (stereo not drawn)
[27]
  IC50: 230 µM
[28]
  IC50: 830 µM

## CCNC(=O)Oc1ccc2c(c1)C(N)CC2 (stereo not drawn)
Acetylcholinesterase [29]
  IC50: 17.7 µM

## C#CCN(C)C1CCc2cccc(OC(=O)N(C)CCC)c21 (stereo not drawn)
Acetylcholinesterase [10]
  IC50: > 1000 µM

## C#CCN(C)[C@H](C)Cc1cccc(OC(=O)N(C)C2CCCCC2)c1
[30]
  IC50: 0.9 µM
Acetylcholinesterase [31]
  IC50: 7.9 µM
[32]
  IC50: 0.22 µM
